From ChEMBL document CHEMBL4354813, “Design, Synthesis, and Pharmacological Evaluation of Potent Positive Allosteric Modulators of the Glucagon-like Peptide-1 Receptor (GLP-1R)” (J Med Chem, 2020) come the findings set out here.

Active and inactive are the calls of the source. No cut-off for these calls is given here.

A short description of data set [1]: Cmax in C57Bl6 mouse at 10 mg/kg, po administered as single dose measured up to 24 hrs ESI-LC/MS-MS analysis. It is filed as ADME, organism-based. As to conditions: in vivo. Also on record: dose 10 mg/kg, route oral. Put shortly: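 Single dose of compound: 3 mg/kg i.v. in solution (75% water : 25% of 75% Glycoferol/25% Cremophor) or 10 mg/kg p.o. as wet-milled suspension (0.6% methylcellulose, 0.5% Tween 80 in water); male Wistar rats n=3 per route, female C57Bl6 mice n=24 per route. Plasma sampled 0.25–24 h (p.o.), 0.083–24 h (i.v.); heparinized plasma, acetonitrile precipitation, ESI-LC/MS-MS (LOQ 1 ng/mL rat, 5 ng/mL mouse); noncompartmental analysis, linear trapezoidal.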

The nature of data set [2]: Drug recovery in iv dosed rat bile assessed as metabolically unchanged compound level in rat fistula study. It is filed as ADME, organism-based. As to conditions: read-out: Drug recovery.
Data set [3] in a line: Efflux ratio in human Caco2/TC7 cells at pH 7.4 in presence of 0.5% BSA. Type of data set: ADME, cell-based. As to conditions: Caco-2, pH 7.4. Put shortly: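 Efflux in Caco-2/TC7 cells under isocratic conditions, pH 7.4 and 0.5% BSA in both compartments, compound 2 µM, with and without cyclosporine A as efflux inhibitor; LC-MS/MS analysis.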
In general terms: Caco-2 cells form a polarised layer with tight junctions and transporters.

Another data set relates to Mus musculus. The data set is described as follows: Suppression of blood glucose concentration in ob/ob C57Bl/6J mouse model of T2DM at 30 mg/kg, po in absence of OATP/MRP2 inhibitor rifampicin and/or GLP1(9-36)NH2 by oral glucose-tolerance test. Type of data set: functional, organism-based. An outline of the steps: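 Male ob/ob mice aged 10–11 weeks, n=7, randomised on blood glucose and fasted overnight. Rifampicin 60 mg/kg p.o. 2.5 h before the oGTT, compound 30 mg/kg p.o. 1 h before, GLP1(9-36)NH2 i.p. 15 min before, each given as indicated. Glucose 2 g/kg orally. Tail-vein glucose by glucometer at 0, 15, 30, 60 and 90 min.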

Data set [4] can be described thus: Chemical stability in presence of GSH. Type of data set: physicochemical.
Data set [5] in a line: Clearance in C57Bl6 mouse at 3 mg/kg, iv administered as single dose measured up to 24 hrs ESI-LC/MS-MS analysis. Type of data set: ADME, organism-based. As to conditions: in vivo. An outline of the steps: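 Female C57Bl6 mice (n=24) given single 3 mg/kg i.v. in solution (75% water : 25% of 75% Glycoferol/25% Cremophor); plasma sampled at 0.083, 0.25, 0.5, 1, 2, 4, 6, 8, 24 h; heparinized plasma after acetonitrile protein precipitation analysed by ESI-LC/MS-MS (LOQ 5 ng/mL); noncompartmental parameters with linear trapezoidal calculation.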

In data set [6] the target is Voltage-gated inwardly rectifying potassium channel KCNH2 (Homo sapiens, UniProt Q12809). Description: Inhibition of human ERG by patch clamp assay. (In general: Patch clamp records ionic current or voltage across a cell membrane.)
Data set [7] has as its target T1, Solute carrier organic anion transporter family member 1B1 (Homo sapiens, UniProt Q9Y6L6).
T1 sequence (Q9Y6L6 whole entry): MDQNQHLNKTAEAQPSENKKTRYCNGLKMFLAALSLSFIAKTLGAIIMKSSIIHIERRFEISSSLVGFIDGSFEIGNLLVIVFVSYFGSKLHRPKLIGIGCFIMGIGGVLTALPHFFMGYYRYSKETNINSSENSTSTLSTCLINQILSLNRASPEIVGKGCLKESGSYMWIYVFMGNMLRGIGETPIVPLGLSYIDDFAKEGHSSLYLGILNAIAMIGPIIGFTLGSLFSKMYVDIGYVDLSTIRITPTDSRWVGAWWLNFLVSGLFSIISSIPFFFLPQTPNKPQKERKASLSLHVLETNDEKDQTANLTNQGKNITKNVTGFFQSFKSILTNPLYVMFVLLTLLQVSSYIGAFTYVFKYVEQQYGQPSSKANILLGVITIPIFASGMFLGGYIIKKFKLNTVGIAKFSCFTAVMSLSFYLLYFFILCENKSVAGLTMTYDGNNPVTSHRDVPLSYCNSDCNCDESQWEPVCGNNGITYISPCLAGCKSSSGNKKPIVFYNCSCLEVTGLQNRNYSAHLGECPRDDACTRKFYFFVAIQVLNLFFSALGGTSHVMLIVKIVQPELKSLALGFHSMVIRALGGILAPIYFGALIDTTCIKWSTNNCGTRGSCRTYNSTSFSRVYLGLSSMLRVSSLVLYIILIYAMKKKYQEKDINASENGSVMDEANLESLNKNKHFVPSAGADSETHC
Description: Substrate activity at human OATP1B1 expressed in HEK293 cells assessed as increase in compound uptake at 1 uM LC-MS/MS analysis. Type of data set: ADME, cell-based. As to conditions: hek293, 1 µM, TDE = time-dependent effect. Put shortly:
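HEK-TR cells overexpressing hOATP1B1 or hOATP1B3, run in parallel with control HEK-TR cells, seeded at 1 x 10⁵ cells/well one day before. Time-dependent uptake of 1 μM compound in HBSS at 37 °C, quadruplicates. Uptake stopped with ice-cold buffer, cells washed, lysed and quantified by LC-MS/MS. Uptake ratio calculated against the control cells.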

Data set [8] concerns the target Vasoactive intestinal polypeptide receptor 2 (Homo sapiens) (UniProt P41587). Description: Activity at human VIPR expressed in PSC-HEK293 cells incubated for 30 mins by HTRF cAMP assay.
The nature of data set [9]: Metabolic lability in mouse liver microsomes incubated up to 20 mins by LC-MS/MS analysis.
Data set [10] deals with Glucagon-like peptide 1 receptor (Homo sapiens, UniProt P43220). Description: Positive allosteric modulator activity at human GLP-1R expressed in PSC-HEK293 cells assessed as potentiation of GLP1(9-36)NH2-induced cAMP accumulation by measuring shift in EC50 of endogenous GLP1(9-36)NH2 at 10 uM incubated for 30 mins by HTRF cAMP assay relative to control. Type of data set: functional, cell-based. Put shortly: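 Thawed frozen PSC-HEK293 cells stably expressing human GLP-1R, 2000 cells/well in HBSS/20 mM HEPES/0.1% BSA with 2 mM IBMX. Shift format: GLP1(9-36)NH2 dose-response with compound fixed at 10 or 3 µM; 30 min room temperature; cAMP by HTRF (665/620 nm ratio) after 1 h with lysis reagents; 4-parameter logistic fit; EC50 shift factor derived.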
Background: Changes in cAMP serve as a functional read-out for many G protein-coupled receptors.

The nature of data set [11]: Cmax in Wistar rat at 10 mg/kg, po administered as single dose treated 2 hrs after dosing with 40 mg/kg, po OATP/MRP2 inhibitor rifampicin and measured up to 24 hrs ESI-LC/MS-MS analysis. As to conditions: in vivo. Also on record: dose 10 mg/kg, route oral. It is filed as ADME, organism-based. An outline of the steps:
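Male Wistar rats (n=3 per route) pretreated orally with rifampicin 40 mg/kg (0.6% methylcellulose, 0.5% Tween 80 in water) 2 h before compound, given 3 mg/kg i.v. in Glycoferol/Cremophor-water solution or 10 mg/kg p.o. wet-milled suspension. Plasma sampled up to 24 h; ESI-LC/MS-MS after acetonitrile precipitation (LOQ 1 ng/mL); noncompartmental analysis.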

One may read the Cmax as the peak of the concentration-time curve. Usually efflux ratio stands for the permeability from basolateral to apical divided by that in the opposite direction, in the common usage. As a reminder, the clearance is the volume of plasma or blood freed of the substance per unit of time. A higher clearance goes with efficient removal. For orientation: IC50 means the concentration at which inhibition is half-maximal. A high value points to weaker potency.

Sequence of Vasoactive intestinal polypeptide receptor 2 (Homo sapiens) (P41587 whole entry, looked up): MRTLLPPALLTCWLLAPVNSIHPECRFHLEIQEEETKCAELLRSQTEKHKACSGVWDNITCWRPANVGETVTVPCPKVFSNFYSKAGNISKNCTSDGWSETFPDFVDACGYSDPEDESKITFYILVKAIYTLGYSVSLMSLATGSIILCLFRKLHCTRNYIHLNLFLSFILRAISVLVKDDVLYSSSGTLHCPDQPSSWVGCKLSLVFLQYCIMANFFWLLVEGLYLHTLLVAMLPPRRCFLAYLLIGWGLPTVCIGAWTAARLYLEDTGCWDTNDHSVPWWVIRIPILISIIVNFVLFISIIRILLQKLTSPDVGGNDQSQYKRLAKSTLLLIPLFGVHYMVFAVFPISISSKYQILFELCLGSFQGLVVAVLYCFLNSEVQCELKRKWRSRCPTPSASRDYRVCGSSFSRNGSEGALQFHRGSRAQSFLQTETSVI
Sequence of Glucagon-like peptide 1 receptor (P43220 whole entry): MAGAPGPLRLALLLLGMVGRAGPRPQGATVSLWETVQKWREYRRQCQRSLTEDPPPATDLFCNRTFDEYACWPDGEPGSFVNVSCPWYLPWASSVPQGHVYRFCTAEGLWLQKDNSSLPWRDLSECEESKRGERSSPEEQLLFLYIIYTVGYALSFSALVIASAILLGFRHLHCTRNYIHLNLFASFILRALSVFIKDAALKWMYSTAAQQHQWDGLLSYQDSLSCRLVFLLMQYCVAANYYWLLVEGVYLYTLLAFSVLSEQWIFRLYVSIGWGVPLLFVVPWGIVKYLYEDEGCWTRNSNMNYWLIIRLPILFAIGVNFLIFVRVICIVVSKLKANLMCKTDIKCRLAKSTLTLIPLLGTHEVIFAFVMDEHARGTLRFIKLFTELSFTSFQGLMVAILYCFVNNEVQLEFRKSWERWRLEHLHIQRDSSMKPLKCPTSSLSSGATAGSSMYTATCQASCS
Sequence of Voltage-gated inwardly rectifying potassium channel KCNH2 (Q12809 whole entry): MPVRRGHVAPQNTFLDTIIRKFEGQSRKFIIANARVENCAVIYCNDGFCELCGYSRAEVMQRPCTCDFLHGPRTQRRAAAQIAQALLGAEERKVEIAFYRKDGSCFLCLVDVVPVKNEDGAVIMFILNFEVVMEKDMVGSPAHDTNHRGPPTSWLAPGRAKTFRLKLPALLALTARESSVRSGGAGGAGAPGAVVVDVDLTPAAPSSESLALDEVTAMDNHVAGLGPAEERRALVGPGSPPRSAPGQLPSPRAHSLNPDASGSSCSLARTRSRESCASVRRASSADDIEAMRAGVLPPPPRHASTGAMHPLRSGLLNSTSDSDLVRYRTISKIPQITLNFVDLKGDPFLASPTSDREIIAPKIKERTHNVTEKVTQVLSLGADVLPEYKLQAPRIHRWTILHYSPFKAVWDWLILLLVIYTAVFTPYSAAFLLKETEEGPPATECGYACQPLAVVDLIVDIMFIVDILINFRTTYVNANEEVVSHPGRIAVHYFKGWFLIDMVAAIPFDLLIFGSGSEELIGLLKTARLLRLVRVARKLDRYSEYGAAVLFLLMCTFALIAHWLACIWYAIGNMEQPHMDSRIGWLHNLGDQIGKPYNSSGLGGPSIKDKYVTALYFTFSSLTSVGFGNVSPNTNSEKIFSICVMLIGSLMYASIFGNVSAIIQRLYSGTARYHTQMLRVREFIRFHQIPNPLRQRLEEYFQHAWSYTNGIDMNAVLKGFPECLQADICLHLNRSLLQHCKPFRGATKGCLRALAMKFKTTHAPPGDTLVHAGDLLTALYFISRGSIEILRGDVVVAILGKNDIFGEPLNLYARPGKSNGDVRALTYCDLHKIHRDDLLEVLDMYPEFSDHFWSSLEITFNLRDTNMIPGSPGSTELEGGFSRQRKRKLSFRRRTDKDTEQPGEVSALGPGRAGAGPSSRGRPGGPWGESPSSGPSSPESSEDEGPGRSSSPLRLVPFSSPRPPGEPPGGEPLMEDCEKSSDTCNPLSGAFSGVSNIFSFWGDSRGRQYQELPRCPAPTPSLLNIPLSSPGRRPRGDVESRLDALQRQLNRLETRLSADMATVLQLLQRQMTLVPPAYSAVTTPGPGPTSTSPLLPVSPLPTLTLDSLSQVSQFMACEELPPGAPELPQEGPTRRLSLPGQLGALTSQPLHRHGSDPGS

Consider `CC(C)(C)OC(=O)n1c2c(c3ccccc31)C[C@H]1C(=O)N3C[C@@H](CC(=O)O)C[C@H]3[C@@H]2N1C(=O)CC1CCC(F)(F)CC1`, for which the results for the Cmax in data set [1] and in data set [11] were 227 ng/mL and 1130 ng/mL, respectively. Besides, in data set [2], the dose excreted came to 74%. Further, the efflux ratio in data set [3] was found to be 247. The outcome (with Mus musculus; in data set [8]) was inactive. Moreover, the Stability in [4] stood at 100%. The clearance in data set [5] is 109 mL/min/kg. Moreover, the half-inhibitory concentration (IC50) in [6] was more than 30 µM. For the same compound, in [7], the Activity result was “Tde”. In [9], this compound returned a metabolized at 20 min of 5%. For the same compound, the Ratio EC50 in [10] came out at 8190.

With `CC(O)CCN1C[C@H]2c3c(c4ccccc4n3C(=O)OC(C)(C)C)C[C@@H](C1=O)N2C(=O)CC1CCC(F)(F)CC1` (some centres undefined), in [8], the result was inactive. Besides, in [10], the Ratio EC50 amounted to 3140.
